The subject of one test is Staphylococcus aureus. Description: Compound was tested in vitro for antibacterial activity against Staphylococcus aureus UC76. It is filed as functional. The method in brief: (§1)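 MIC by microplate broth dilution: serial twofold dilutions of antibiotic in brain-heart infusion broth, each well inoculated with standardized cell suspension to ~10^5 viable cells per mL of drug-supplemented medium. Incubated 37 °C for 20 h; MIC read as lowest concentration inhibiting visible growth.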

A further test has as its system Streptococcus pneumoniae. In words: Compound was tested in vitro for antibacterial activity against Streptococcus pneumoniae UC 41. It is filed as functional. The procedure, abridged: as §1
For the next test, the system named is Salmonella typhi. Description: Compound was tested in vitro for antibacterial activity against Salmonella typhi UC 215. It is filed as functional, Salmonella enterica subsp. enterica serovar Typhi. The note with it: Salmonella enterica. The procedure, abridged: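 Microplate broth dilution: serial twofold antibiotic dilutions in brain-heart infusion broth, inoculated with a standardized cell suspension to a final ~10^5 viable cells per mL. Incubated 37 °C for 20 h. MIC read as the lowest concentration that inhibited visible growth.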

Another test relates to Klebsiella pneumoniae. In words: Compound was tested in vitro for antibacterial activity against Klebsiella pneumoniae UC 58. The class given is functional. The method in brief:
as §1

The test system of test [1] is Pseudomonas aeruginosa. In words: Compound was tested in vitro for antibacterial activity against Pseudomonas aeruginosa UC 3683. The class given is functional. The method in brief: as §1
Another test has as its system Proteus mirabilis. In words: Compound was tested in vitro for antibacterial activity against Proteus mirabilis UC 6671. The class given is functional. The procedure, abridged: as §1
For test [2], the system named is Pseudomonas aeruginosa. In words: Compound was tested in vitro for antibacterial activity against Pseudomonas aeruginosa UC 3680. It is filed as functional. The procedure, abridged: as §1
The test system of another test is Streptococcus pyogenes. In words: Compound was tested in vitro for antibacterial activity against Streptococcus pyogenes UC 152. The class given is functional. The method in brief:
as §1

Test [3] is described as follows: Compound was tested in vitro for antibacterial activity against Salmonella schottmuelleri UC 126. It is filed as functional. The method in brief:
as §1

The test system of test [4] is Pseudomonas aeruginosa. In words: Compound was tested in vitro for antibacterial activity against Pseudomonas aeruginosa UC 3681. It is filed as functional. The procedure, abridged: as §1
The test system of test [5] is Pseudomonas aeruginosa. Description: Compound was tested in vitro for antibacterial activity against Pseudomonas aeruginosa UC 3682. The class given is functional. The procedure, abridged:
as §1

The next test deals with Proteus vulgaris. Description: Compound was tested in vitro for antibacterial activity against Proteus vulgaris UC 93. The class given is functional. The procedure, abridged:
as §1

The test system of another test is Enterococcus faecalis. Description: Compound was tested in vitro for antibacterial activity against Streptococcus faecalis UC 694. It is filed as functional. The procedure, abridged:
as §1

Test [6] deals with Pseudomonas aeruginosa. In words: Compound was tested in vitro for antibacterial activity against Pseudomonas aeruginosa UC 6436. It is filed as functional. The method in brief: as §1
The test system of a further test is Escherichia coli. Description: Compound was tested in vitro for antibacterial activity against Escherichia coli UC 45. It is filed as functional. The method in brief: as §1
Test [7] relates to Pseudomonas aeruginosa. In words: Compound was tested in vitro for antibacterial activity against Pseudomonas aeruginosa UC 95. It is filed as functional. The method in brief:
as §1

Test [8] relates to Pseudomonas aeruginosa. In words: Compound was tested in vitro for antibacterial activity against Pseudomonas aeruginosa UC 3679. It is filed as functional. The procedure, abridged: as §1
The subject of another test is Serratia marcescens. Description: Compound was tested in vitro for antibacterial activity against Serratia marcescens UC 131. It is filed as functional. The method in brief:
as §1

Our source for the MIC values is ChEMBL document CHEMBL1121766, “Chemical modification of aminoglycosides. 3. Synthesis of 2"-deoxykanamycins from neamine” (1981).

In brackets after ≈: the same amount, converted by molar mass. Where only a bound is given, the exact number is not on record here.

Turning to `NCC1CCC(N)C(OC2C(N)CC(N)C(OC3CC(N)C(O)C(CO)O3)C2O)O1` (stereo not drawn), the MIC – broadly, the least concentration at which growth counts as inhibited – against Staphylococcus aureus is less than 1 µg/mL; with Streptococcus pneumoniae, 250 µg/mL (≈ 574 µM); with Salmonella typhi, 15.6 µg/mL (≈ 35.8 µM); against Klebsiella pneumoniae it was 3.9 µg/mL (≈ 8.95 µM); against Pseudomonas aeruginosa [1], 7.8 µg/mL (≈ 17.9 µM); against Proteus mirabilis, 62.5 µg/mL (≈ 144 µM). In addition, the MIC against Pseudomonas aeruginosa [2] worked out at 7.8 µg/mL (≈ 17.9 µM); in the test on Streptococcus pyogenes it was 7.8 µg/mL (≈ 17.9 µM); in [3], 15.6 µg/mL (≈ 35.8 µM); in the test with Pseudomonas aeruginosa [4] it was 15.6 µg/mL (≈ 35.8 µM); in the test on Pseudomonas aeruginosa [5], 15.6 µg/mL (≈ 35.8 µM); in the test on Proteus vulgaris it was 31.2 µg/mL (≈ 71.6 µM). Besides, the MIC against Enterococcus faecalis is 250 µg/mL (≈ 574 µM); in the test on Pseudomonas aeruginosa [6], greater than 125 µg/mL; in the test with Escherichia coli, 62.5 µg/mL (≈ 144 µM); against Pseudomonas aeruginosa [7], 7.8 µg/mL (≈ 17.9 µM); in the test with Pseudomonas aeruginosa [7] (Pseudomonas aeruginosa, read-out: MIC) it was 15.6 µg/mL (≈ 35.8 µM); against Pseudomonas aeruginosa [8] it was 7.8 µg/mL (≈ 17.9 µM). In the test with Serratia marcescens, this compound registered an MIC of 15.6 µg/mL (≈ 35.8 µM).
As to `NCC1OC(OC2C(N)CC(N)C(OC3CC(N)C(O)C(CO)O3)C2O)C(N)C(O)C1O` (stereo not drawn), the MIC worked out at 3.9 µg/mL (≈ 8.34 µM) in the test with Staphylococcus aureus; 500 µg/mL (≈ 1070 µM) against Streptococcus pneumoniae; 3.9 µg/mL (≈ 8.34 µM) against Klebsiella pneumoniae; 62.5 µg/mL (≈ 134 µM) against Proteus mirabilis; 15.6 µg/mL (≈ 33.4 µM) against Streptococcus pyogenes; 15.6 µg/mL (≈ 33.4 µM) in test [3]. The MIC in the test on Enterococcus faecalis came to 1000 µg/mL (≈ 2140 µM); against Escherichia coli it was 31.2 µg/mL (≈ 66.7 µM); in the test on Serratia marcescens, 31.2 µg/mL (≈ 66.7 µM).
